Measured values from ChEMBL document CHEMBL4011638, “Semisynthetic Flavone-Derived Antimicrobials with Therapeutic Potential against Methicillin-Resistant Staphylococcus aureus (MRSA)” (J Med Chem, 2017).
≈ marks a conversion by molar mass, not a printed value. Calls of active or inactive are those of the source. The calls are words filed in the database; no cut-off is given here.

How the values were obtained:
Staphylococcus aureus [1] = assay: Antibacterial activity against methicillin-resistant Staphylococcus aureus DM 9808R after 24 hrs by broth microdilution method; assay type: functional
How it was run: (§1)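 Broth microdilution per CLSI in cation-adjusted Mueller−Hinton broth, in tubes. Compounds dissolved in H2O or DMF, then diluted in PBS to 1000 μg/mL stocks. Serial 2-fold dilutions were made, with final DMF 2.5%. Organisms were grown on TSA at 35 °C for 20 h and adjusted to ~5× 10^5 CFU/mL. Tubes were incubated at 35 °C for 24 h. MIC was the lowest concentration with no visible growth versus control. Biological replicates.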

Staphylococcus aureus [2] = assay: Antibacterial activity against Staphylococcus aureus DM4001R after 24 hrs by broth microdilution method; assay type: functional; how it was run: as §1
Staphylococcus aureus [3] = assay: Antibacterial activity against methicillin-resistant Staphylococcus aureus DM 21455 after 24 hrs by broth microdilution method; assay type: functional; settings: DM 21455, 24 h; how it was run: as §1
Bacillus cereus = assay: Antibacterial activity against Bacillus cereus ATCC 11778 after 24 hrs by broth microdilution method; assay type: functional; settings: ATCC 11778, 24 h
How it was run: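 MIC by CLSI broth microdilution in cation-adjusted Mueller–Hinton broth, tubes. Compounds in H2O or DMF, diluted in PBS to 1000 μg/mL stocks, then serial 2-fold dilutions (final DMF 2.5%). Inoculum ~5×10^5 CFU/mL from TSA plates grown 35 °C 20 h. Incubation 35 °C 24 h; MIC = no visible growth vs control. Biological replicates.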

Staphylococcus aureus [4] = assay: Antibacterial activity against methicillin-sensitive Staphylococcus aureus DM4583R after 24 hrs by broth microdilution method; assay type: functional; how it was run: as §1
Staphylococcus aureus [5] = assay: Antibacterial activity against methicillin-sensitive Staphylococcus aureus DM4400R after 24 hrs by broth microdilution method; assay type: functional; how it was run: as §1
Staphylococcus aureus [6] = assay: Antibacterial activity against methicillin-sensitive Staphylococcus aureus DM4299 after 24 hrs by broth microdilution method; assay type: functional; settings: DM4299, 24 h; how it was run: as §1
Staphylococcus aureus [7] = assay: Antibacterial activity against methicillin-sensitive Staphylococcus aureus ATCC 29213 after 24 hrs by broth microdilution method; assay type: functional; settings: ATCC 29213, 24 h; how it was run: as §1
Staphylococcus aureus [8] = assay: Antibacterial activity against methicillin-sensitive Staphylococcus aureus ATCC 6538 after 24 hrs by broth microdilution method; assay type: functional; settings: ATCC 6538, 24 h; how it was run: as §1
Staphylococcus aureus [9] = assay: Antibacterial activity against methicillin-sensitive Staphylococcus aureus ATCC 29737 after 24 hrs by broth microdilution method; assay type: functional; settings: ATCC 29737, 24 h; how it was run: as §1
Staphylococcus aureus [10] = assay: Antibacterial activity against methicillin-resistant Staphylococcus aureus DB6506 after 24 hrs by broth microdilution method; assay type: functional; settings: DB6506, 24 h; how it was run: as §1
Staphylococcus aureus [11] = assay: Antibacterial activity against methicillin-resistant Staphylococcus aureus DB68004 after 24 hrs by broth microdilution method; assay type: functional; settings: DB68004, 24 h; how it was run: as §1
Staphylococcus aureus [12] = assay: Antibacterial activity against methicillin-resistant Staphylococcus aureus DB57964 after 24 hrs by broth microdilution method; assay type: functional; settings: DB57964, 24 h; how it was run: as §1
Staphylococcus aureus [13] = assay: Antibacterial activity against methicillin-resistant Staphylococcus aureus ATCC 43300 after 24 hrs by broth microdilution method; assay type: functional; settings: ATCC 43300, 24 h; how it was run: as §1
Staphylococcus aureus [14] = assay: Antibacterial activity against methicillin-resistant Staphylococcus aureus ATCC 700699 after 24 hrs by broth microdilution method; assay type: functional; settings: ATCC 700699, 24 h; how it was run: as §1
Staphylococcus aureus [15] = assay: Antibacterial activity against methicillin-resistant Staphylococcus aureus BAA-38 after 24 hrs by broth microdilution method; assay type: functional; settings: BAA-38, 24 h; how it was run: as §1
[16] = Ratio of HC50 for New Zealand white rabbit RBC to MIC for methicillin-sensitive Staphylococcus aureus DM4583R
How it was run: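 HC50 measured on fresh New Zealand white rabbit RBCs, washed three times in PBS, at 4% v/v final. Cells were incubated with 2-fold serial dilutions (DMF final 0.5%) at 37 °C for 1 h, then centrifuged. Supernatant absorbance was read at 576 nm, with PBS as 0% and 2% Triton X-100 as 100% lysis. HC50 is the concentration lysing 50% of cells, divided by MIC from broth microdilution.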

Staphylococcus aureus [17] = assay: Induction of plasma membrane permeability in methicillin-resistant Staphylococcus aureus DM9808R assessed as increase in fluorescence intensity at 12.5 ug/ml measured every 1 sec for 50 mins by SYTOX green dye based fluorimetric assay; assay type: functional
How it was run: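 Exponential-phase MRSA DM9808R grown on TSA, washed twice and resuspended in PBS (10 mM, pH 7) to OD600 0.2. Cells were loaded with 0.3 μM SYTOX Green in the dark until fluorescence stabilized. Test samples were then added (final DMF 0.5%). Fluorescence at ex 504/em 523 nm was recorded every 1 s for 50 min. Biological replicates.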

Lipid bilayer = assay: Membrane permeabilization activity in DOPE/DOPG large unilamellar liposomes assessed as leakage of calcein at 1:4 to 1:8 compound to lipid ratio by fluorescence assay
Staphylococcus aureus [18] = assay: Antibacterial activity against Staphylococcus aureus ATCC 29213 infected in C57BL6 mouse keratitis model assessed as log reduction in bacterial burden at 0.5 % administered 4 times daily at 2 hrs interval for 1 day; assay type: functional
How it was run: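 C57BL6 mice, 6–8 weeks, 20–30 g, four per group, anesthetized with ketamine/xylazine. Right cornea scratched (three 1 mm cuts), 10 μL of 6×10^8 CFU/mL S. aureus ATCC 29213 in PBS applied topically. From day 1, 0.5% drug in PBS (12 mM, pH 7.2) given 4 times at 2 h intervals. Corneas homogenized in 0.9% NaCl/0.25% BSA, diluted, plated in duplicate on TSA, 48 h at 35 °C.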

SMILES | MIC (Staphylococcus aureus [1]) | MIC (Staphylococcus aureus [2]) | MIC (Staphylococcus aureus [3]) | MIC (Bacillus cereus) | also measured
COc1ccc(-c2oc3c(CC=C(C)C)c(OCCCCN(C)C)cc(O)c3c(=O)c2OCCCCN(C)C)cc1 | 12.5 µg/mL | 25 µg/mL | 12.5 µg/mL | 25 µg/mL | –
CC(C)(C)c1cc(C(C)(C)C)c2[nH]c(C(C)(C)C)c(C[C@H](NC(=O)[C@@H](N)CCCNC(=N)N)C(=O)N[C@@H](CCCNC(=N)N)C(=O)NCCc3ccccc3)c2c1 [LTX-109] | – | – | – | – | MIC (Staphylococcus aureus [4]): 4 µg/mL (≈ 5.08 µM); MIC (Staphylococcus aureus [5]): 4 µg/mL (≈ 5.08 µM); MIC (Staphylococcus aureus [6]): 4 µg/mL (≈ 5.08 µM); MIC (Staphylococcus aureus [7]): 4 µg/mL (≈ 5.08 µM); MIC (Staphylococcus aureus [8]): 4 µg/mL (≈ 5.08 µM); MIC (Staphylococcus aureus [9]): 4 µg/mL (≈ 5.08 µM); MIC (Staphylococcus aureus [10]): 4 µg/mL (≈ 5.08 µM); MIC (Staphylococcus aureus [11]): 4 µg/mL (≈ 5.08 µM); MIC (Staphylococcus aureus [12]): 4 µg/mL (≈ 5.08 µM); MIC (Staphylococcus aureus [13]): 4 µg/mL (≈ 5.08 µM); MIC (Staphylococcus aureus [14]): 4 µg/mL (≈ 5.08 µM); MIC (Staphylococcus aureus [15]): 4 µg/mL (≈ 5.08 µM); Ratio [16]: 44
COc1ccc(-c2oc3c(CC=C(C)C)c(OCCBr)cc(O)c3c(=O)c2OCCBr)cc1 | 10 µM | 5 µM | 5 µM | 5 µM | –
COC(=O)[C@H](Cc1cnc[nH]1)NC(=O)COc1cc(O)c2c(=O)c(OCC(=O)N[C@@H](Cc3cnc[nH]3)C(=O)OC)c(-c3ccc(OC)cc3)oc2c1CC=C(C)C | > 63.5 µM | > 63.5 µM | > 63.5 µM | > 63.5 µM | Activity (Staphylococcus aureus [17]): inactive; Activity (Lipid bilayer): < 5%
CCN(CC)CCCCOc1cc(O)c2c(=O)c(OCCCCN(CC)CC)c(-c3ccc(OC)cc3)oc2c1CC=C(C)C | 12.5 µg/mL | 25 µg/mL | 12.5 µg/mL | 6.25 µg/mL | –
C[C@H]1COc2c(N3CCN(C)CC3)c(F)cc3c(=O)c(C(=O)O)cn1c23 | – | – | – | – | Activity (Staphylococcus aureus [18]): Active
CCN(CC)CCCCCCCCOc1cc(O)c2c(=O)c(OCCCCCCCCN(CC)CC)c(-c3ccc(OC)cc3)oc2c1CC=C(C)C | > 50 µg/mL | > 50 µg/mL | > 50 µg/mL | > 50 µg/mL | –
CN[C@H](CC(C)C)C(=O)N[C@H]1C(=O)N[C@@H](CC(N)=O)C(=O)N[C@H]2C(=O)N[C@H]3C(=O)N[C@H](C(=O)N[C@H](C(=O)O)c4cc(O)cc(O)c4-c4cc3ccc4O)[C@H](O)c3ccc(c(Cl)c3)Oc3cc2cc(c3O[C@@H]2O[C@H](CO)[C@@H](O)[C@H](O)[C@H]2O[C@H]2C[C@](C)(N)[C@H](O)[C@H](C)O2)Oc2ccc(cc2Cl)[C@H]1O [VANCOMYCIN] | 2.2 µM | 1.1 µM | 1.1 µM | 1.1 µM | MIC (Staphylococcus aureus [4]): 1.56 µg/mL (≈ 1.08 µM); MIC (Staphylococcus aureus [5]): 0.78 µg/mL (≈ 0.538 µM); MIC (Staphylococcus aureus [6]): 1.56 µg/mL (≈ 1.08 µM); MIC (Staphylococcus aureus [7]): 1.56 µg/mL (≈ 1.08 µM); MIC (Staphylococcus aureus [8]): 0.78 µg/mL (≈ 0.538 µM); MIC (Staphylococcus aureus [9]): 0.78 µg/mL (≈ 0.538 µM); MIC (Staphylococcus aureus [10]): 0.78 µg/mL (≈ 0.538 µM); MIC (Staphylococcus aureus [11]): 1.56 µg/mL (≈ 1.08 µM); MIC (Staphylococcus aureus [12]): 0.78 µg/mL (≈ 0.538 µM); MIC (Staphylococcus aureus [13]): 0.78 µg/mL (≈ 0.538 µM); MIC (Staphylococcus aureus [14]): 1.56 µg/mL (≈ 1.08 µM); MIC (Staphylococcus aureus [15]): 1.56 µg/mL (≈ 1.08 µM)
COc1ccc(-c2oc3c(CC=C(C)C)c(OCC(=O)N[C@@H](CCCNC(=N)N)C(=O)OC(C)(C)C)cc(O)c3c(=O)c2OCC(=O)N[C@@H](CCCNC(=N)N)C(=O)OC(C)(C)C)cc1 | 3.4 µM | 3.4 µM | 6.8 µM | 3.4 µM | –
